≈ marks a conversion by molar mass, not a printed value.
Legend:
Format in all cases: functional
[1] = system: Enterobacter cloacae; assay: Antibacterial activity against Enterobacter cloacae 265A; details: Enterobacter cloacae; read-out: MIC
[2] = system: Escherichia coli; assay: Antibacterial activity against Escherichia coli EC14; details: Escherichia coli; read-out: MIC
[3] = system: Enterobacter cloacae; assay: Antibacterial activity against Enterobacter cloacae EB5; details: Enterobacter cloacae; read-out: MIC
[4] = system: Escherichia coli; assay: Antibacterial activity against Escherichia coli TEM; details: Escherichia coli; read-out: MIC
[5] = system: Klebsiella pneumoniae; assay: microbe, parasite or virus in culture; details: Klebsiella pneumoniae; read-out: MIC
[6] = system: Klebsiella pneumoniae; assay: Antibacterial activity against Klebsiella pneumoniae X26; details: Klebsiella pneumoniae; read-out: MIC
[7] = system: Pseudomonas aeruginosa; assay: In vivo efficacy against Pseudomonas aeruginosa infected mice treated at 1 hr and 5 hr post infection; details: Pseudomonas aeruginosa; read-out: ED50
[8] = system: Staphylococcus aureus; assay: In vivo efficacy against Staphylococcus aureus infected mice treated at 1 hr and 5 hr post infection
[9] = system: Escherichia coli; assay: In vivo efficacy against Escherichia coli infected mice treated at 1 hr and 5 hr post infection; details: Escherichia coli; read-out: ED50
[10] = system: Escherichia coli; assay: In vivo efficacy against Escherichia coli infections in mice; details: Escherichia coli; read-out: MIC
[11] = system: Pseudomonas aeruginosa; assay: In vivo efficacy against Pseudomonas aeruginosa infections in mice; details: Pseudomonas aeruginosa; read-out: MIC
[12] = system: Staphylococcus aureus; assay: In vivo efficacy against Staphylococcus aureus infections in mice; details: Staphylococcus aureus; read-out: MIC
[13] = system: Pseudomonas aeruginosa; assay: Antibacterial activity against Pseudomonas aeruginosa X528; details: Pseudomonas aeruginosa; read-out: MIC
[14] = system: Pseudomonas aeruginosa; assay: Antibacterial activity against Pseudomonas aeruginosa PS18; details: Pseudomonas aeruginosa; read-out: MIC
[15] = system: Staphylococcus aureus; assay: Antibacterial activity against penicillin G resistance Staphylococcus aureus; details: Staphylococcus aureus; read-out: MIC
[16] = system: Staphylococcus aureus; assay: Antibacterial activity against penicillin G susceptible Staphylococcus aureus; details: Staphylococcus aureus; read-out: MIC
[17] = system: Streptococcus pneumoniae; assay: Antibacterial activity against Streptococcus pneumoniae; details: Streptococcus pneumoniae; read-out: MIC
[18] = system: Serratia marcescens; assay: Antibacterial activity against Serratia marcescens SE3; details: Serratia marcescens; read-out: MIC
[19] = system: Streptococcus pyogenes; assay: Antibacterial activity against Streptococcus pyogenes; details: Streptococcus pyogenes; read-out: MIC
[20] = system: Enterococcus faecium; assay: Antibacterial activity against Enterococcus faecium; details: Enterococcus faecium; read-out: MIC
[21] = system: Escherichia coli; assay: In vitro relative hydrolysis rate against Escherichia coli IIIa
Outline: (§1)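 Spectrophotometric hydrolysis at 265 nm, substrate exposed to partially purified cell-free β-lactamase preparations; rate expressed as percentage of the cephaloridine rate.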

[22] = system: Enterobacter cloacae; assay: In vitro relative hydrolysis rate against Enterobacter Ia; outline: as §1
[23] = system: Klebsiella pneumoniae; assay: In vitro relative hydrolysis rate against Klebsiella IV; outline: as §1
[24] = system: Pseudomonas aeruginosa; assay: In vitro relative hydrolysis rate against Pseudomonas Id; outline: as §1
[25] = system: Staphylococcus aureus; assay: In vitro relative hydrolysis rate against Staphylococcus aureus; outline: as §1
[26] = Staphylococcus aureus, read-out: ED50

SMILES | MIC [1] [µg/mL] | MIC [2] [µg/mL] | MIC [3] [µg/mL] | MIC [4] [µg/mL] | MIC [5] [µg/mL] | MIC [6] [µg/mL] | ED50 [7] [mg/kg] | ED50 [8, 26] [mg/kg] | ED50 [9] [mg/kg] | MIC [10] [µg/mL] | MIC [11] [µg/mL] | MIC [12] [µg/mL] | MIC [13] [µg/mL] | MIC [14] [µg/mL] | MIC [15] [µg/mL] | MIC [16] [µg/mL] | MIC [17] [µg/mL] | MIC [18] [µg/mL] | MIC [19] [µg/mL] | MIC [20] [µg/mL] | also measured
CO/N=C(\C(=O)N[C@@H]1C(=O)N2C(C(=O)[O-])=C(C[n+]3cccc4cc(O)ccc43)CS[C@H]12)c1csc(N)n1 | 16 (≈ 29.6 µM) | 0.03 (≈ 0.0555 µM) | 0.5 (≈ 0.925 µM) | 0.03 (≈ 0.0555 µM) | 4 (≈ 7.4 µM) | < 0.008 | 29 | 1 | 0.04 | 0.03 (≈ 0.0555 µM) | 8 (≈ 14.8 µM) | 1 (≈ 1.85 µM) | 8 (≈ 14.8 µM) | 8 (≈ 14.8 µM) | 2 (≈ 3.7 µM) | 1 (≈ 1.85 µM) | < 0.008 | 0.5 (≈ 0.925 µM) | < 0.008 | 128 (≈ 237 µM) | –
CO/N=C(\C(=O)N[C@@H]1C(=O)N2C(C(=O)[O-])=C(C[n+]3cccc4ccc(O)cc43)CS[C@H]12)c1csc(N)n1 | 8 (≈ 14.8 µM) | 0.06 (≈ 0.111 µM) | 0.25 (≈ 0.462 µM) | 0.125 (≈ 0.231 µM) | 4 (≈ 7.4 µM) | 0.03 (≈ 0.0555 µM) | > 50 | 4 | 0.05 | 0.06 (≈ 0.111 µM) | 16 (≈ 29.6 µM) | 4 (≈ 7.4 µM) | 16 (≈ 29.6 µM) | 32 (≈ 59.2 µM) | 8 (≈ 14.8 µM) | 4 (≈ 7.4 µM) | 0.06 (≈ 0.111 µM) | 0.5 (≈ 0.925 µM) | 0.03 (≈ 0.0555 µM) | > 128 | –
CO/N=C(\C(=O)N[C@@H]1C(=O)N2C(C(=O)[O-])=C(C[n+]3cccc(S(=O)(=O)O)c3)CS[C@H]12)c1csc(N)n1 | > 128 | 0.06 (≈ 0.108 µM) | 0.5 (≈ 0.902 µM) | 0.5 (≈ 0.902 µM) | 64 (≈ 115 µM) | 0.125 (≈ 0.225 µM) | 41.6 | > 10 | 0.08 | 0.06 (≈ 0.108 µM) | 64 (≈ 115 µM) | 4 (≈ 7.21 µM) | 8 (≈ 14.4 µM) | 32 (≈ 57.7 µM) | 8 (≈ 14.4 µM) | 4 (≈ 7.21 µM) | 0.06 (≈ 0.108 µM) | 0.25 (≈ 0.451 µM) | 0.06 (≈ 0.108 µM) | > 128 | –
CO/N=C(\C(=O)N[C@@H]1C(=O)N2C(C(=O)[O-])=C(C[n+]3cccc4ccsc43)CS[C@H]12)c1csc(N)n1 | 4 (≈ 7.54 µM) | 0.03 (≈ 0.0565 µM) | 0.125 (≈ 0.236 µM) | 0.06 (≈ 0.113 µM) | 4 (≈ 7.54 µM) | 0.03 (≈ 0.0565 µM) | 13.5 | 0.8 | 0.05 | 0.015 (≈ 0.0283 µM) | 4 (≈ 7.54 µM) | 1 (≈ 1.88 µM) | 4 (≈ 7.54 µM) | 8 (≈ 15.1 µM) | 2 (≈ 3.77 µM) | 1 (≈ 1.88 µM) | 0.03 (≈ 0.0565 µM) | 0.06 (≈ 0.113 µM) | 0.03 (≈ 0.0565 µM) | 128 (≈ 241 µM) | Hydrolysis rate [21]: 0.5; Hydrolysis rate [22]: 0.1; Hydrolysis rate [23]: 1.5; Hydrolysis rate [24]: 0; Hydrolysis rate [25]: 9.6
CO/N=C(\C(=O)N[C@@H]1C(=O)N2C(C(=O)[O-])=C(C[n+]3ccc4c(O)cccc4c3)CS[C@H]12)c1csc(N)n1 | 16 (≈ 29.6 µM) | 0.015 (≈ 0.0277 µM) | 0.125 (≈ 0.231 µM) | 0.03 (≈ 0.0555 µM) | 8 (≈ 14.8 µM) | < 0.008 | > 50 | 2 | < 0.03 | 0.015 (≈ 0.0277 µM) | 8 (≈ 14.8 µM) | 1 (≈ 1.85 µM) | 8 (≈ 14.8 µM) | 8 (≈ 14.8 µM) | 2 (≈ 3.7 µM) | 1 (≈ 1.85 µM) | 0.05 (≈ 0.0925 µM) | 0.25 (≈ 0.462 µM) | < 0.008 | 128 (≈ 237 µM) | –
CO/N=C(\C(=O)N[C@@H]1C(=O)N2C(C(=O)[O-])=C(C[n+]3ccc(CC(=O)NO)cc3)CS[C@H]12)c1csc(N)n1 (stereo in doubt; 11) | – | – | – | – | – | – | – | – | – | – | – | – | – | – | – | – | – | – | – | – | Hydrolysis rate [21]: 0.5; Hydrolysis rate [22]: 0.4; Hydrolysis rate [23]: 10.4; ED50 [8]: 4 mg/kg; Hydrolysis rate [24]: 0.1; Hydrolysis rate [25]: 3.4
CO/N=C(\C(=O)N[C@@H]1C(=O)N2C(C(=O)[O-])=C(C[n+]3cc(C)cc(C)c3)CS[C@H]12)c1csc(N)n1 | 8 (≈ 15.9 µM) | 0.06 (≈ 0.119 µM) | 0.125 (≈ 0.249 µM) | 0.06 (≈ 0.119 µM) | 8 (≈ 15.9 µM) | 0.03 (≈ 0.0597 µM) | – | – | – | – | – | – | 4 (≈ 7.96 µM) | 8 (≈ 15.9 µM) | 2 (≈ 3.98 µM) | 1 (≈ 1.99 µM) | 0.03 (≈ 0.0597 µM) | 0.125 (≈ 0.249 µM) | < 0.008 | > 128 | Hydrolysis rate [21]: 0.5; Hydrolysis rate [22]: 0.1; Hydrolysis rate [23]: 1.5; Hydrolysis rate [24]: 0.1; Hydrolysis rate [25]: 6.1
